Columns and labels:
[1] = target: T1, Prostaglandin E2 receptor EP3 subtype (Mus musculus, UniProt P30557); experiment: Displacement of [3H]PGE2 from mouse EP3 receptor expressed in CHO cells after 60 mins by scintillation counter; format: cell-based
T1 sequence (P30557 whole entry): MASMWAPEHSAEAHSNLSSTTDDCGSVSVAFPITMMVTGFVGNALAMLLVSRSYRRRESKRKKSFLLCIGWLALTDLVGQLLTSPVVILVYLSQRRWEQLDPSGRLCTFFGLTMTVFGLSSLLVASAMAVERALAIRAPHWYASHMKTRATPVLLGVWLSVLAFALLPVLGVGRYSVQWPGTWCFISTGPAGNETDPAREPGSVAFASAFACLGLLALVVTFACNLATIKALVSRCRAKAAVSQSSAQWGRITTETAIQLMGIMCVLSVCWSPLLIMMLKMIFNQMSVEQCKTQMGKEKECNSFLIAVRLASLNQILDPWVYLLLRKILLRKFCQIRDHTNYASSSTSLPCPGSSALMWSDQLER

[2] = target: T1, Prostaglandin E2 receptor EP3 subtype; experiment: Antagonist activity at mouse EP3 receptor expressed in CHO cells assessed as inhibition of PGE2-induced increase in intracellular calcium level after 1 hr by FDSS in presence of 1% bovine serum albumin; format: functional, cell-based
[3] = target: Prostaglandin E2 receptor EP2 subtype (Mus musculus, UniProt Q62053); experiment: Displacement of [3H]PGE2 from mouse EP2 receptor expressed in CHO cells after 60 mins by scintillation counter; format: cell-based
[4] = target: T2, Prostaglandin E2 receptor EP1 subtype (Mus musculus, UniProt P35375); experiment: Displacement of [3H]PGE2 from mouse EP1 receptor expressed in CHO cells after 60 mins by scintillation counter; format: cell-based
T2 sequence (P35375 whole entry): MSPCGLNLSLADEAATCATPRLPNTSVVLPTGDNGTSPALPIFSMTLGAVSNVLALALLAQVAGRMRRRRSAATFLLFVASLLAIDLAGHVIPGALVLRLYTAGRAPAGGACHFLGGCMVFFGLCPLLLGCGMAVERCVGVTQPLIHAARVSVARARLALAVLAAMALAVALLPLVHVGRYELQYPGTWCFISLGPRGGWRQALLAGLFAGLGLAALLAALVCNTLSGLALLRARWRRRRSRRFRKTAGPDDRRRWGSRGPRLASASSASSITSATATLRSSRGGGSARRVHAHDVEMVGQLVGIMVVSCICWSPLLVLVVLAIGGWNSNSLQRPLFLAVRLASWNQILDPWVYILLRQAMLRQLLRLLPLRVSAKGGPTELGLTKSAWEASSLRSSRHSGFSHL

[5] = target: Prostaglandin E2 receptor EP4 subtype (Mus musculus, UniProt P32240); experiment: Displacement of [3H]PGE2 from mouse EP4 receptor expressed in CHO cells after 60 mins by scintillation counter; format: cell-based
Rattus norvegicus [6] = experiment: Inhibition of PGE2-induced uterine contraction in pregnant rat at 0.3 mg/kg, id; format: functional; details: route intraduodenal
In short: (§1)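 Pregnant rats received test agent intraduodenally (0.3 or 1 mg/kg tested). Uterine contraction was induced with PGE2 and suppression scored as % inhibition. Each value is the mean of two experiments.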

Rattus norvegicus [7] = experiment: Inhibition of PGE2-induced uterine contraction in pregnant rat at 1 mg/kg, id; format: functional; details: route intraduodenal; in short: as §1
Rattus norvegicus [8] = experiment: Inhibition of PGE2-induced uterine contraction in pregnant rat at 3 mg/kg, po after 4 hrs; format: functional
Rattus norvegicus [9] = experiment: Inhibition of PGE2-induced uterine contraction in id dosed pregnant rat; format: functional, organism-based; in short: as §1

Prostaglandin E2 receptor EP4 subtype, sequence (P32240 whole entry): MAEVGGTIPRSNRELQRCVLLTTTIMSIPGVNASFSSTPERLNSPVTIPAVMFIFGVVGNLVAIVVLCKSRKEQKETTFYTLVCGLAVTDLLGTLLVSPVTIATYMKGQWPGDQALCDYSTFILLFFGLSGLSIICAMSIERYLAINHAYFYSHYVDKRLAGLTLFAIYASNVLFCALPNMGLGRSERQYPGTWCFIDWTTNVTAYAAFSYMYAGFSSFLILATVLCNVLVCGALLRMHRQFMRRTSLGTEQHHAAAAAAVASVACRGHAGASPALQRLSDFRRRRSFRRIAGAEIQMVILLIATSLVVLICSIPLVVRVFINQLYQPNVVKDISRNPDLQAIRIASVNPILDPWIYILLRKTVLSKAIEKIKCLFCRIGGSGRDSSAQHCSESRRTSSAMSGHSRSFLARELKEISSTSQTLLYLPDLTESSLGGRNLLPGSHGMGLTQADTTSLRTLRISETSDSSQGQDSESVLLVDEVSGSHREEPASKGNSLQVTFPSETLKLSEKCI
Prostaglandin E2 receptor EP2 subtype, sequence (Q62053 whole entry): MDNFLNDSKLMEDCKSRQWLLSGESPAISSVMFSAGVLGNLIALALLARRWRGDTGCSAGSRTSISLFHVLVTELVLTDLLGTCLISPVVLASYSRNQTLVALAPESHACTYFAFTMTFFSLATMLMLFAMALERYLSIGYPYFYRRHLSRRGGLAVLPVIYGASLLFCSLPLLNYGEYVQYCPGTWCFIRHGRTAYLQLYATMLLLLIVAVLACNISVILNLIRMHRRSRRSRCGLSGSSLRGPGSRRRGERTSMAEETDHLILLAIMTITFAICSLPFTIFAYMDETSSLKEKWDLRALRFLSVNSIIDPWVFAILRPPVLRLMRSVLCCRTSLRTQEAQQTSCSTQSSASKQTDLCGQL

Ki [1] [nM]	IC50 [2] [nM]	Ki [3] [nM]	Ki [4] [nM]	Ki [5] [nM]	SMILES	inhibition in vivo at 0.3 mg/kg (Rattus norvegicus [6]) [%]	inhibition in vivo at 1 mg/kg (Rattus norvegicus [7]) [%]	inhibition in vivo at 3 mg/kg (Rattus norvegicus [8]) [%]	inhibition (Rattus norvegicus [9])
1	150				O=C(CCc1ccc(Cn2cccn2)cc1OCCc1ccc2ccccc2c1)NS(=O)(=O)c1cccnc1				
0.065	18				N#Cc1cccc(S(=O)(=O)NC(=O)CCc2ccc(Cn3cccn3)cc2OCCc2ccc3ccccc3c2)c1				
0.22	5.5				O=C(CCc1ccc(Cn2cccn2)cc1OCCc1ccc2ccccc2c1)NS(=O)(=O)c1ccc(F)c(Cl)c1				
0.58	88				Cc1ccc(S(=O)(=O)NC(=O)CCc2ccc(Cn3cccn3)cc2OCCc2ccc3ccccc3c2)o1				
22	> 10000				CS(=O)(=O)NC(=O)CCc1ccc(Cn2cccn2)cc1OCCc1ccc2ccccc2c1				
0.45	7.8				O=C(CCc1ccc(Cn2cccn2)cc1OCCc1ccc2ccccc2c1)NS(=O)(=O)c1ccc(Cl)c(Cl)c1				
1.6	190				O=C(CCc1ccc(Cn2cccn2)cc1OCCc1ccc2ccccc2c1)NS(=O)(=O)c1ccccn1				
0.086	1.2	> 10000	2100	2400	O=C(CCc1ccc(Cn2cccn2)cc1OCCc1ccc2ccccc2c1)NS(=O)(=O)c1ccc(F)c(F)c1	43	76		Dose-dependent effect
0.5	140				O=C(CCc1ccc(Cn2cccn2)cc1OCCc1ccc2ccccc2c1)NS(=O)(=O)c1ccccc1				
0.43	10				Cc1ccc(S(=O)(=O)NC(=O)CCc2ccc(Cn3cccn3)cc2OCCc2ccc3ccccc3c2)cc1Cl				

Second part, the compound before the results:

SMILES	Ki [1] [nM]	IC50 [2] [nM]	Ki [3] [nM]	Ki [4] [nM]	Ki [5] [nM]	inhibition in vivo at 0.3 mg/kg (Rattus norvegicus [6]) [%]	inhibition in vivo at 1 mg/kg (Rattus norvegicus [7]) [%]	inhibition in vivo at 3 mg/kg (Rattus norvegicus [8]) [%]	inhibition (Rattus norvegicus [9])
N#Cc1cccc(OCc2ccc(CCC(=O)NS(=O)(=O)c3ccc(F)c(F)c3)c(OCCc3ccc4ccccc4c3)c2)c1	0.51	24	> 10000	> 10000	2300	50	92	66	
Cc1csc(S(=O)(=O)NC(=O)CCc2ccc(Cn3cccn3)cc2OCCc2ccc3ccccc3c2)n1	0.35	110							
O=C(CCc1ccc(Cn2cccn2)cc1OCCc1ccccc1)NS(=O)(=O)c1ccc(F)c(F)c1	0.2	59	> 10000	1300	2500	29	51		
O=C(NCc1ccc(Cn2cccn2)cc1OCCc1ccc2ccccc2c1)NS(=O)(=O)c1ccccc1	15	820							
O=C(CCc1ccc(CN2CCOCC2)cc1OCCc1ccc2ccccc2c1)NS(=O)(=O)c1ccc(F)c(F)c1	1.2	47	> 10000	5000	> 10000		35		
O=C(CCc1ccc(COc2cccnc2)cc1OCCc1ccc2ccccc2c1)NS(=O)(=O)c1ccc(F)c(F)c1	0.16	0.4	> 10000	1700	710	44	71		
O=C(O)CCc1ccc(Cn2cccn2)cc1OCCc1ccc2ccccc2c1	21								
CN(C)Cc1ccc(CCC(=O)NS(=O)(=O)c2ccc(F)c(F)c2)c(OCCc2ccc3ccccc3c2)c1	8.2	24	> 10000	> 10000	> 10000		32		
CN(CCOc1cc(Cn2cccn2)ccc1CCC(=O)NS(=O)(=O)c1ccc(F)c(F)c1)c1ccccc1	0.12	3.8	> 10000	260	3500		50		
O=C(NS(=O)(=O)CCc1ccc(Cn2cccn2)cc1OCCc1ccc2ccccc2c1)c1ccccc1	140	> 10000							
O=C(CCc1ccc(Cn2cccn2)cc1OCCOc1ccccc1)NS(=O)(=O)c1ccc(F)c(F)c1	0.27	51	> 10000	2800	> 10000		28		
O=C(CCc1ccc(Cn2cccn2)cc1OCCc1cccc(N2CCOCC2)c1)NS(=O)(=O)c1ccc(F)c(F)c1	0.54	6.4	> 10000	560	3700		33		
Cc1cn(Cc2ccc(Cl)cc2Cl)c2c(/C=C/C(=O)NS(=O)(=O)c3cc(Cl)c(Cl)s3)cc(F)cc12								70	

Reference: ChEMBL document CHEMBL1156219, “Discovery of novel N-acylsulfonamide analogs as potent and selective EP3 receptor antagonists” (Bioorg Med Chem Lett, 2010)
